Common to all, as to assay type: functional
In one experiment the test system is Nakaseomyces glabratus. Briefly: Antifungal activity against Candida glabrata after 48 hrs by spectrophotometry. Conditions: for MIC: Nakaseomyces glabratus, 48 h. The method, boiled down:
(§1)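 Broth microdilution MIC against pathogenic human yeast strains. Saponin in malt extract broth (malt extract 15 g, peptone 5 g per L), final 3.12-200 µg/mL, serial dilution, triplicate wells. Each well inoculated with 10 µL of 10^4 CFU/mL suspension, incubated 30 °C for 48 h, growth read at 630 nm. MIC is the lowest concentration with no visible growth.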

Another experiment has as its system Candida tropicalis. The experiment can be described thus: Antifungal activity against Candida tropicalis after 48 hrs by spectrophotometry. The following applies: for MIC: Candida tropicalis, 48 h. The method, boiled down: as §1
For another experiment, the system named is Candida albicans. Briefly: Antifungal activity against Candida albicans after 48 hrs by spectrophotometry. Conditions: for MIC: Candida albicans, 48 h. In short, it runs like this: as §1

Molecules are shown by their SMILES. ≈ marks a conversion by molar mass, not a printed value. Where only a bound is given, the exact number is not on record here.

As a reminder, the MIC is the lowest concentration that inhibits growth of the organism. The low end stands for inhibition by little substance, the high end for a need for much substance.

Regarding `C[C@@H]1CC[C@@]2(OC1)O[C@H]1C[C@H]3[C@@H]4CC[C@@H]5C[C@@H](O[C@@H]6O[C@H](CO[C@@H]7O[C@H](CO)[C@@H](O)[C@H](O)[C@H]7O)[C@@H](O[C@@H]7O[C@H](CO)[C@@H](O)[C@H](O)[C@H]7O)[C@H](O)[C@H]6O[C@@H]6O[C@H](CO)[C@@H](O)[C@H](O)[C@H]6O)CC[C@]5(C)[C@H]4CC[C@]3(C)[C@H]1[C@@H]2C`, the minimum inhibitory concentration (MIC) in the experiment with Nakaseomyces glabratus is 12.5 µg/mL (≈ 11.7 µM); with Candida tropicalis it was 50 µg/mL (≈ 46.9 µM); against Candida albicans, 25 µg/mL (≈ 23.5 µM).

Regarding `C[C@@H]1CC[C@@]2(OC1)O[C@H]1C[C@H]3[C@@H]4CC[C@@H]5C[C@@H](O[C@@H]6O[C@H](CO[C@@H]7O[C@H](CO)[C@@H](O)[C@H](O)[C@H]7O)[C@@H](O[C@@H]7O[C@H](CO)[C@@H](O)[C@H](O)[C@H]7O)[C@H](O)[C@H]6O)CC[C@]5(C)[C@H]4CC[C@]3(C)[C@H]1[C@@H]2C`, the figures for the MIC against Nakaseomyces glabratus, against Candida tropicalis and with Candida albicans were 12.5 µg/mL (≈ 13.8 µM), 50 µg/mL (≈ 55.4 µM) and 25 µg/mL (≈ 27.7 µM), respectively.

Turning to `CO[C@]1(CC[C@@H](C)CO[C@@H]2O[C@H](CO)[C@@H](O)[C@H](O)[C@H]2O)O[C@H]2C[C@H]3[C@@H]4CC[C@@H]5C[C@@H](O[C@@H]6O[C@H](CO[C@@H]7O[C@H](CO)[C@@H](O)[C@H](O)[C@H]7O)[C@@H](O[C@@H]7O[C@H](CO)[C@@H](O)[C@H](O)[C@H]7O)[C@H](O)[C@H]6O[C@@H]6O[C@H](CO)[C@@H](O)[C@H](O)[C@H]6O)CC[C@]5(C)[C@H]4CC[C@]3(C)[C@H]2[C@@H]1C`, the Activity in the experiment on Nakaseomyces glabratus, in the experiment on Candida tropicalis and with Candida albicans was above 200 µg/mL each time.

On to `C[C@@H]1CC[C@@]2(OC1)O[C@H]1C[C@H]3[C@@H]4CC[C@@H]5C[C@@H](O[C@@H]6O[C@H](CO[C@@H]7O[C@H](CO)[C@@H](O)[C@H](O)[C@H]7O)[C@@H](O)[C@H](O)[C@H]6O[C@@H]6O[C@H](CO)[C@@H](O)[C@H](O)[C@H]6O)CC[C@]5(C)[C@H]4CC[C@]3(C)[C@H]1[C@@H]2C` [DISPOROSIDE A], for which the minimal inhibitory concentration (MIC) in the experiment with Nakaseomyces glabratus was found to be 25 µg/mL (≈ 27.7 µM); in the experiment on Candida tropicalis, 50 µg/mL (≈ 55.4 µM); in the experiment with Candida albicans, 25 µg/mL (≈ 27.7 µM).

With `CC(=O)N1CCN(c2ccc(OCC3COC(Cn4ccnc4)(c4ccc(Cl)cc4Cl)O3)cc2)CC1` (stereo not given) [KETOCONAZOLE], the figures for the MIC against Nakaseomyces glabratus, with Candida tropicalis and with Candida albicans were 0.78 µg/mL (≈ 1.47 µM), 1.56 µg/mL (≈ 2.94 µM) and 0.78 µg/mL (≈ 1.47 µM), respectively.
